Assay results as given in ChEMBL document CHEMBL1155133, “Synthesis, cytotoxicity, and antioxidative activity of minor prenylated chalcones from Humulus lupulus” (J Nat Prod, 2008).

What was measured:
[1] = Antioxidant activity assessed as trolox equivalents at 0.2 to 0.6 uM by ORAC-fluorescein assay; assay type: functional
[2] = Antioxidant activity assessed as trolox equivalents at 0.4 to 1.3 uM by ORAC-fluorescein assay; assay type: functional
[3] = Antioxidant activity assessed as trolox equivalents at 0.1 to 1 uM by ORAC-fluorescein assay; assay type: functional
How it was run: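 Fluorescein probe at 300 nM final in 75 mM phosphate buffer, pH 7.4. Samples at five concentrations (0.1-1.0 µM) preincubated with probe at 37 °C for 15 min. AAPH (12 mM final) then added. Fluorescence (ex 485/em 536 nm) read every minute for 80 min at 37 °C. Quadruplicates, ≥4 independent assays. AUC converted to Trolox equivalents (mean ± SD) using a 1-8 µM Trolox curve run in each assay.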

HeLa = experiment: Cytotoxicity against human HeLa cells by MTT assay after 72 hrs; assay type: functional, cell-based
How it was run: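 HeLa (ATCC […]) cells grown in MEM with 10% FCS and 2 mM L-glutamine at 37 °C, 5% CO2. MTT colorimetric read-out at 560 nm. Eight concentrations tested in duplicate, with experiments repeated three times. IC50 reported as mean ± SD.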

[4] = Antioxidant activity assessed as trolox equivalents at 0.2 to 1 uM by ORAC-fluorescein assay; assay type: functional

SMILES	Activity [3]	IC50 (HeLa) [µM]	other results
O=c1c(O)c(-c2ccc(O)c(O)c2)oc2cc(O)cc(O)c12	–	–	Activity [1]: 10.5
COc1cc(/C=C/C(=O)O)ccc1O	–	–	Activity [2]: 4.4
COc1c(CC=C(C)C)c(O)cc(O)c1C(=O)/C=C/c1ccc(O)cc1	5.2	10.4	–
COc1cc(O)c(C/C=C(\C)CCC=C(C)C)c(O)c1C(=O)/C=C/c1ccc(O)cc1	3.4	8.2	–
COc1cc(OC)c(C(=O)/C=C/c2ccc(O)cc2)c(O)c1C	2.1	12.2	–
COc1cc(O)c(CC=C(C)C)c(O)c1C(=O)/C=C/c1ccc(O)cc1	2.3	–	–
CC(C)=CCC/C(C)=C/Cc1c(O)cc(O)c(C(=O)/C=C/c2ccc(O)cc2)c1O	2.3	18.2	–
O=C(O)/C=C/c1ccc(O)c(O)c1	–	–	Activity [4]: 6.6
COc1cc2c(c(O)c1C(=O)/C=C/c1ccc(O)cc1)CCC(C)(C)O2	1.7	15.4	–
COc1cc(O)c(C(=O)/C=C/c2ccc(O)cc2)c(OC)c1 [FLAVOKAWAIN C]	4	19.2	–
COc1cc2c(c(O)c1C(=O)/C=C/c1ccc(O)cc1)C=CC(C)(C)O2 [XANTHOHUMOL C]	1.8	12.5	–
COc1c(CC=C(C)C)c(O)c(CC=C(C)C)c(O)c1C(=O)/C=C/c1ccc(O)cc1	1.9	9.7	–
COc1cc(O)c(CCC(C)(C)O)c(O)c1C(=O)/C=C/c1ccc(O)cc1 [XANTHOHUMOL H]	4.8	9.2	–
